Series [1] deals with Blood. Put plainly: Biodistribution in ICR mouse blood at 925 KBq, iv after 2 mins by gamma counting. The conditions noted are these: in vivo. It is filed as ADME, organism-based. In short, it runs like this: (§1)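 The ¹⁸F tracer was given iv to normal ICR mice (n = 6 per time point). Animals were killed by cardiac excision under isoflurane at 2 or 30 min. Organs were removed, weighed and γ-counted. %dose/g was calculated against counts of a 100-fold diluted aliquot of the injectate (1% of initial dose), counted at the same time.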

Series [2] has as its system Muscle tissue. The series is described as follows: Biodistribution in ICR mouse muscle at 925 KBq, iv after 2 mins by gamma counting. It counts as ADME, organism-based. The conditions noted are these: in vivo. The procedure, abridged:
as §1

The test system of series [3] is Kidney. Put plainly: Biodistribution in ICR mouse kidney at 925 KBq, iv after 2 mins by gamma counting. It counts as ADME, organism-based. Conditions: in vivo. The procedure, abridged: as §1
Series [4] has as its system Liver. The series is described as follows: Biodistribution in ICR mouse liver at 925 KBq, iv after 2 mins by gamma counting. It counts as ADME, organism-based. Conditions: in vivo. In short, it runs like this: as §1
The test system of series [5] is Brain. Put plainly: Biodistribution in ICR mouse brain at 925 KBq, iv after 2 mins by gamma counting. The conditions noted are these: in vivo. It counts as ADME, organism-based. The procedure, abridged:
as §1

Series [6] deals with Bone. Put plainly: Biodistribution in ICR mouse bone at 925 KBq, iv after 2 mins by gamma counting. It counts as ADME, organism-based, Bone element. Conditions: in vivo. The procedure, abridged:
as §1

The test system of series [7] is Blood. Put plainly: Biodistribution in ICR mouse blood at 925 KBq, iv after 30 mins by gamma counting. It counts as ADME, organism-based. Conditions: in vivo, 0.5 h. The procedure, abridged:
as §1

Series [8] relates to Muscle tissue. Put plainly: Biodistribution in ICR mouse muscle at 925 KBq, iv after 30 mins by gamma counting. It is filed as ADME, organism-based. Conditions: in vivo, 0.5 h. In short, it runs like this:
as §1

Series [9] has as its system Kidney. Put plainly: Biodistribution in ICR mouse kidney at 925 KBq, iv after 30 mins by gamma counting. It is filed as ADME, organism-based. Conditions: in vivo, 0.5 h. The procedure, abridged:
as §1

Series [10] deals with Liver. The series is described as follows: Biodistribution in ICR mouse liver at 925 KBq, iv after 30 mins by gamma counting. It is filed as ADME, organism-based. Conditions: in vivo, 0.5 h. The procedure, abridged: as §1
Series [11] has as its system Brain. Put plainly: Biodistribution in ICR mouse brain at 925 KBq, iv after 30 mins by gamma counting. The conditions noted are these: in vivo, 0.5 h. It counts as ADME, organism-based. The procedure, abridged: as §1
Series [12] concerns Bone. Put plainly: Biodistribution in ICR mouse bone at 925 KBq, iv after 30 mins by gamma counting. It is filed as ADME, organism-based, Bone element. The conditions noted are these: in vivo, 0.5 h. The procedure, abridged: as §1
In series [13] the target is T1, Amyloid-beta precursor protein (Homo sapiens, UniProt P05067). The series is described as follows: Displacement of [18F]-amyvid from amyloid-beta aggregates in alzheimer's disease patient brain homogenates after 1 hr. It counts as tissue-based. The procedure, abridged: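 Competition binding in post-mortem AD brain tissue homogenates against [¹⁸F]5 bound to Aβ aggregates. Results are expressed as inhibition constants (Ki, nM).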
T1 sequence (P05067 whole entry): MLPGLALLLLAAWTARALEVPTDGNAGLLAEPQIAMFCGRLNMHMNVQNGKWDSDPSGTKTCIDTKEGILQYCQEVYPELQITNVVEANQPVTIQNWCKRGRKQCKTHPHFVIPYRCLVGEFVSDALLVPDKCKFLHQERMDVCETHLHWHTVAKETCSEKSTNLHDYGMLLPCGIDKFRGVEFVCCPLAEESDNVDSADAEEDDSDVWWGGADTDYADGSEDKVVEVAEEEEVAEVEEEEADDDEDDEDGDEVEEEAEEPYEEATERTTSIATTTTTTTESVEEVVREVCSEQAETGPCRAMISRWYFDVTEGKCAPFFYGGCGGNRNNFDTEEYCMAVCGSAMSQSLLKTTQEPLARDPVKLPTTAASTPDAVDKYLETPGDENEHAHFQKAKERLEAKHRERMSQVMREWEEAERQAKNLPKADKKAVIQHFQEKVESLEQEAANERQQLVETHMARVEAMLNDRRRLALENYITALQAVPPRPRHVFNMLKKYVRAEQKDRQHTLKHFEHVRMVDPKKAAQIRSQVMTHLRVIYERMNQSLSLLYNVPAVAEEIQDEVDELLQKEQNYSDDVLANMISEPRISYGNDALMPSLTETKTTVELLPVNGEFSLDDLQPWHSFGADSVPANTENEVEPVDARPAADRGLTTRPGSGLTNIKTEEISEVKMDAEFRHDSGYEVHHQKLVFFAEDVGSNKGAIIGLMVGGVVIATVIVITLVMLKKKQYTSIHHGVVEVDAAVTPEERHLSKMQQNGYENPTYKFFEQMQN
(In general: Loss of bound radioactivity is the signal in a displacement assay; it reports binding, not function.)

In series [14] the target is T1, Amyloid-beta precursor protein. Put plainly: Binding affinity to amyloid-beta plaque in cerebral blood vessels of alzheimer's disease patient cerebral amyloid angiopathy region of brain after 1 hr. Conditions: tested as the 18F-labelled form. It is filed as tissue-based. In short, it runs like this: (§2)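 Post-mortem occipital sections (20 μm) from frozen brains of confirmed CAA, AD and control subjects. The ¹⁸F-labelled tracer was applied in 40% ethanol for 1 h. Sections were washed twice for 2 min in saturated Li₂CO₃/40% ethanol, once for 2 min in 40% ethanol, then rinsed 30 s in water. Dried sections were exposed to film for 12−18 h and the images digitized.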

Series [15] has the same target. Put plainly: Binding affinity to amyloid-beta plaque in parenchymal region of alzheimer's disease patient brain after 1 hr. The conditions noted are these: tested as the 18F-labelled form. The procedure, abridged: as §2
The target is the same in series [16]. Put plainly: Binding affinity to amyloid-beta plaque in cerebral blood vessels of normal human cerebral amyloid angiopathy region of brain after 1 hr. It counts as tissue-based. The conditions noted are these: tested as the 18F-labelled form. The procedure, abridged:
as §2

Series [17] has the same target. The series is described as follows: Binding affinity to amyloid-beta plaque in parenchymal region of normal human brain after 1 hr. It counts as tissue-based. The conditions noted are these: tested as the 18F-labelled form. In short, it runs like this: as §2
Series [18] shares this target. Put plainly: Binding affinity to amyloid-beta plaque in cerebral blood vessels of alzheimer's disease patient cerebral amyloid angiopathy region of brain after 1 hr by autoradiography. It counts as tissue-based. The conditions noted are these: tested as the 18F-labelled form. In short, it runs like this:
as §2

The target is the same in series [19]. Put plainly: Binding affinity to amyloid-beta plaque in cerebral blood vessels of alzheimer's disease patient cerebral amyloid angiopathy region of brain after 1 hr by thioflavin S staining. It counts as tissue-based. The conditions noted are these: tested as the 18F-labelled form. In short, it runs like this: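 Adjacent brain sections were fixed 1 h in 10% neutral buffered formalin. Staining was with 0.025% thioflavin S in 40% ethanol for 3−5 min, then differentiation in 50% ethanol. Sections were viewed by fluorescence microscopy.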

Activity calls are given as the source filed them. The calls are words filed in the database; no cut-off is given here. Some results are limits rather than exact numbers.

For orientation: Ki means the equilibrium dissociation constant of an inhibitor or competing ligand from its target.

On to `CNc1ccc(/C=C/c2ccc(OCCOCCOCCOCCOCCOCCOCC(COCCOCCOCCOCCOCCOCCOc3ccc(/C=C/c4ccc(NC)cc4)cn3)OCC[18F])nc2)cc1`, for which the Drug uptake turned out to be 3.12 % ID/g with Blood [1]; 0.65 % ID/g in the series on Muscle tissue [2]; 13.7 % ID/g in the series with Kidney [3]; 30.2 % ID/g with Liver [4]; 0.29 % ID/g in the series on Brain [5]; 1.06 % ID/g in the series on Bone [6]. Further, the Drug uptake in the series with Blood [7] is recorded as 1.4 % ID/g; with Muscle tissue [8], 1.29 % ID/g; in the series on Kidney [9], 11.7 % ID/g; with Liver [10] it was 16 % ID/g; in the series with Brain [11], 0.38 % ID/g; in the series on Bone [12], 1.36 % ID/g.
With `CNc1ccc(/C=C/c2ccc(OCCOCCOCCOCCOCC(COCCOCCOCCOCCOc3ccc(/C=C/c4ccc(NC)cc4)cn3)OCC[18F])nc2)cc1`, the Drug uptake in the series on Blood [1] turned out to be 4.77 % ID/g; in the series on Muscle tissue [2], 0.82 % ID/g; in the series with Kidney [3] it was 8.13 % ID/g; with Liver [4] it was 21.2 % ID/g; in the series on Brain [5], 0.4 % ID/g; in the series with Bone [6] it was 1.3 % ID/g. In addition, the Drug uptake was determined as 1.54 % ID/g with Blood [7]; 1.21 % ID/g in the series with Muscle tissue [8]; 9.36 % ID/g with Kidney [9]; 21.4 % ID/g with Liver [10]; 0.4 % ID/g with Brain [11]; 2.34 % ID/g in the series on Bone [12].
With `CNc1ccc(/C=C/c2ccc(OCCOCCOCC[18F])cc2)cc1` [FLORBETABEN F18], in series [13], affinity was put at a Ki of 2.22 nM.
Regarding `CNc1ccc(/C=C/c2ccc(OCCOCCOCC[18F])nc2)cc1` [FLORBETAPIR F 18], the Drug uptake with Blood [1] worked out at 3.14 % ID/g; with Muscle tissue [2] it was 1.06 % ID/g; in the series with Kidney [3] it was 10.9 % ID/g; with Liver [4] it was 21.5 % ID/g; in the series with Brain [5] it was 7.77 % ID/g; with Bone [6], 1.43 % ID/g. In addition, the Drug uptake in the series with Blood [7] turned out to be 2.8 % ID/g; with Muscle tissue [8] it was 1.78 % ID/g; in the series on Kidney [9], 6.31 % ID/g; with Liver [10], 12.9 % ID/g; in the series on Brain [11], 1.59 % ID/g; in the series with Bone [12], 1.22 % ID/g.
As to `CNc1ccc(/C=C/c2ccc(OCCOCCOCCOCCOCC(COCCOCCOCCOCCOc3ccc(/C=C/c4ccc(NC)cc4)cn3)OCCF)nc2)cc1`, in [13], the Ki was found to be 3.24 nM. In addition, the outcome in series [14], in series [15], in [18] and in [19] was Active. The result in series [16] and in series [17] was inactive.
Consider `CN(C(=O)OC(C)(C)C)c1ccc(/C=C/c2ccc(OCCOCCOCCOCCOCC(COCCOCCOCCOCCOc3ccc(/C=C/c4ccc(N(C)C(=O)OC(C)(C)C)cc4)cn3)OCCF)nc2)cc1`, for which the Ki in series [13] is > 1000 nM.
On the same count and under the same terms, in the case of `CNc1ccc(/C=C/c2ccc(OCCOCCOCCOCCNC(=O)CN(CC(=O)NCCOCCOCCOCCOc3ccc(/C=C/c4ccc(NC)cc4)cn3)C(=O)COCCOCCOCCF)nc2)cc1` it was 71.2 nM; in that of `CNc1ccc(/C=C/c2ccc(OCCOCCOCCOCCOCCOCC(COCCOCCOCCOCCOCCOc3ccc(/C=C/c4ccc(NC)cc4)cn3)OCCF)nc2)cc1`, 7.71 nM; in that of `CNc1ccc(/C=C/c2ccc(OCCOCCOCCOCCOCCOCCOCC(COCCOCCOCCOCCOCCOCCOc3ccc(/C=C/c4ccc(NC)cc4)cn3)OCCF)nc2)cc1`, 3.86 nM.
On to `CNc1ccc(/C=C/c2ccc(OCCOCCOCCOCCn3cc(COCC(COCCOCCOCCF)(COCc4cn(CCOCCOCCOCCOc5ccc(/C=C/c6ccc(NC)cc6)cn5)nn4)COCc4cn(CCOCCOCCOCCOc5ccc(/C=C/c6ccc(NC)cc6)cn5)nn4)nn3)nc2)cc1`, for which the Ki in [13] turned out to be 468 nM.
In series [13], `CNc1ccc(-c2nc3ccc(O)cc3s2)cc1[18F]` [FLUTEMETAMOL F 18] came in with an inhibitory constant (Ki) of 0.74 nM.
Regarding `CNc1ccc(/C=C/c2ccc(OCCOCCOCCF)nc2)cc1`, the result in series [14] and in series [15] was Active. Also, the result in [16] and in series [17] was inactive.
As to `CNc1ccc(/C=C/c2ccc(OCCOCCOCCOCCOCCOCC(COCCOCCOCCOCCOCCOc3ccc(/C=C/c4ccc(NC)cc4)cn3)OCC[18F])nc2)cc1`, the Drug uptake with Blood [1] came to 2.55 % ID/g; in the series with Muscle tissue [2] it was 1.3 % ID/g; in the series with Kidney [3], 14.9 % ID/g; in the series on Liver [4] it was 33.5 % ID/g; in the series on Brain [5], 0.4 % ID/g; in the series on Bone [6] it was 1.64 % ID/g. In addition, the Drug uptake in the series with Blood [7] came to 1.32 % ID/g; in the series on Muscle tissue [8], 1.62 % ID/g; in the series on Kidney [9] it was 13.4 % ID/g; in the series on Liver [10], 20 % ID/g; in the series with Brain [11], 0.34 % ID/g; in the series with Bone [12] it was 1.8 % ID/g.
